Tested on: MS2 coat protein
Test: apparent Kd, MS2 coat protein; higher = weaker binding; RNA-MaP array; FMN 200 µM where present
Procedure, shortened: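 Designs on Illumina sequencing-chip clusters, transcribed by stalled E. coli RNA polymerase, were exposed to SNAP-549-labelled MS2 coat protein in doubling steps from 0.7 or 1.5 nM up to 3 µM, without and then with constant ligand. The buffer held 100 mM Tris-HCl pH 7.5, 80 mM KCl, 4 mM MgCl2, BSA, DTT, yeast tRNA and Tween-20. Apparent Kd values are medians of filtered per-cluster binding-curve fits to green signal normalised to red-channel RNA signal and control-cluster median Fmax.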

[1] = designed as: OFF switch for flavin mononucleotide, no ligand
[2] = ligand present: flavin mononucleotide, designed as: OFF switch for flavin mononucleotide
[3] = designed as: ON switch for flavin mononucleotide, no ligand
[4] = ligand present: flavin mononucleotide, designed as: ON switch for flavin mononucleotide

Row | Sequence | apparent Kd [1] [nM] | apparent Kd [2] [nM] | apparent Kd [3] [nM] | apparent Kd [4] [nM]
1 | UGUUGAUAGCAGAAGGACAUGAGGAUCACCCAUGUAUGGAUACAAAUAUAUGUAGGAUAUGCUAUUAACUAAGAGUGAGCGUUC | 9.12 | 24.4 |  | 
2 | UGUUGGAGCAGAGGAUAUACAUGAGGAUCACCCAUGUAAUAAAGUGAAGCCUGGAAACAGGCAAUGUAGAAGGCUGCUCCGACA | 10.1 | 73.6 |  | 
3 | UGUUGUAUUACAGGAUAUCUAUGAUUUUGAUUUAGAGAAGGGUAUUCACAUGAGGAUCACCCAUGUAUAUACGAGGAAGUUGUG |  |  | 51.2 | 54.4
4 | UGUUGUAUUACAGGAUAUCUAUGAUUUUUAUUUAGAGAAGGGUAUUCACAUGAGGAUCACCCAUGUAUAUACGAGGAAGUUGUG |  |  | 46.1 | 51.7
5 | UGUUGUAUUACAGGAUAUCUAUUAUUUGUAUUUAGAGAAGGGUAUUCACAUGAGGAUCACCCAUGUAUAUACGAGGAAGUUGUG |  |  | 61.3 | 58.6
6 | UGUUGUUCAGGAUAUGAUGUAUAAUACAUGAGGAUCACCCAUGUGGGUCCUGAUUUGGCGUCAGAAGGGAAUGUUG | 88.3 | 146 |  | 
7 | UGUUUGUGAGGAUAUCCAAUAUAUGACAUGAGGAUCACCCAUGUUUCCACUCGUACCUCCGGAGAAGGCACUGCGU | 29.1 | 26 |  | 
8 | UGUUUUCAUGUAGGAUAUGCUUGUCGUAGAUACGCAGAAGGACAUGAGGAUCACCCAUGUUAAAGCGACAGAGUAUAGAUUCUU | 16.3 | 22.3 |  | 
9 | UGUUUUCAUGUAGGAUAUGCUUGUCGUAGAUACGCAGAAGGACAUGAGGAUCACCCAUGUUAAUGCGACAGAGUUUAGAUUCUU | 17.5 | 31.9 |  | 
10 | UGUUUUUAUGUGAGGAUAUGGGUUUGGUUGCGGGCUUAGAAGGUACAUGAGGAUCACCCAUGUACUUUGUGCAU | 16.4 | 17 |  | 
11 | UUAAAUCAUGUAGGAUAUGCAUGGCGAAGCUACGCAGAAGGACAUGAGGAUCACCCAUGUUAUAGCGACCAAGUAAGGUUGCAA | 91.6 | 197 |  | 
12 | UUAAAUCAUGUAGGAUAUGCAUGGCGAAGCUACGCAGAAGGACAUGAGGAUCACCCAUGUUAUAGCGACCAAGUUAGGUUGCAA | 88.7 | 211 |  | 
13 | UUAAAUCAUGUAGGAUAUGCAUGGCGAAGCUACGCAGAAGGACAUGAGGAUCACCCAUGUUAUAGCGUCCAAGUAAGGAUGCAA | 84.8 | 269 |  | 
14 | UUAACAUGAGGAUCACCCAUGUCGUGCAAGAUGAGUUCUGGUGAGGAUAUACAUGGUAAAGAACUGUAGAAGGCACUGGGUACA |  |  | 290 | 139
15 | UUAACAUGAGGAUCACCCAUGUCGUGCUAGAUGAGUUCUGGUGAGGAUAUACAUGGUAAAGAACUGUAGAAGGCACUGGGUACA |  |  | 309 | 336
16 | UUAAGCAAGGAGAAGGCCCAGGUGGGCCAUCACAUGAGGAUCACCCAUGUGGGAGGAUAUCCGGGCCCACGCUUAUCCGCGGGC | 7.6 | 12.6 |  | 
17 | UUAAUCUAUACAGGAUAUCCAUACGCUGCAUACGGAGAAGGGUAACAAUCAUGAGGACAUGAGGAUCACCCAUGUUUUGAGCAU |  |  | 42.8 | 26.3
18 | UUAAUUAACAAGAAGGCAUACAUGAGGAUCACCCAUGUUCUACAUGGAUAAUGAGGAUAUUGCUAAUACAUGAGGAUCACCCAU | 53.6 | 50.8 |  | 
19 | UUAAUUAAUUAAUUCGUCAUUACAUGAGGAUCACCCAUGUAUAAGGAUAUGCAGUGGAAUACACUGCAGAAGGUAUACAAGACG | 18.4 | 26.6 |  | 
20 | UUAAUUUGAUGAUAUUAUGACAUUAGAAGGCUGUACAUGUUGAUACAUGAGGAUCACCCAUGUAUAGAGGAUAUAGACAAUUUU | 40.9 | 91.7 |  | 
21 | UUAAUUUUAUGAUAUUAUGACAUUAGAAGGCUGUACAUGUUGAUACAUGAGGAUCACCCAUGUAUAGAGGAUAUAGACAAUUUU | 32.4 | 63.9 |  | 
22 | UUACAUACAAAGGUACAUGAGGAUCACCCAUGUUUGUUGGGAAGAAGGGUAACAGUACUACAUAUAUAGGAUAUUUCACAAAUA |  |  | 122 | 86.6
23 | UUACCUCAUGAGAAGGCGAUCAUGAAACAUGAUCGAGGAUAUCAUGUAAACAUGAGGAUCACCCAUGUAUGGGUAUUAUGGUAG |  |  | 198 | 56.8
24 | UUACCUUAUGAGAAGGCGAUCAUGAAACAUGAUCGAGGAUAUCAUGUAAACAUGAGGAUCACCCAUGUAUGGGUAUUAUGGUAG |  |  | 133 | 32.5
25 | UUACCUUAUGAGAAGGCGGUCAUGAAACAUGAUCGAGGAUAUCAUGUAAACAUGAGGAUCACCCAUGUAUGGGUAUUAUGGUAU |  |  | 142 | 27.3
26 | UUACUCAUGUAAGGAUAUGCAGCCGAAACGGCUGUAGAAGGUACUAAAAUACAUGAGGAUCACCCAUGUCUUUUUAAUUUAGAC |  |  | 103 | 74.6
27 | UUACUCAUGUAAGGAUAUGCAGCCGUUUCGGUUGCAGAAGGUACUAUAAUACAUGAGGAUCACCCAUGUCUUUUUAAUUUAGAC |  |  | 78.4 | 39.6

Row | Sequence | apparent Kd [1] [nM] | apparent Kd [2] [nM] | apparent Kd [3] [nM] | apparent Kd [4] [nM]
28 | UUAGAAUUUGCAGGAUAUUGUAUUUUAUUACAUCAAGAAGGGCAUUACAUGAGGAUCACCCAUGUUAACAUGGUUAUAAAUUUU | 94.8 | 29.5 |  | 
29 | UUAGAUUAUGAAGGAUAUGGAUCUUAUUAUUAACCAGAAGGUCAACUCAACAUGAGGAUCACCCAUGUAUAAAGGGUAUUAGUU | 134 | 132 |  | 
30 | UUAGCAUACCGAGGAUAUUCAUAUAAUAAAUAAACAUGAGGAUCACCCAUGUGGCGAAAGCCUAGGGAGAAGGCGGAAUGCUUU |  |  | 177 | 28.1
31 | UUAGGACGAAACAUGAGGAUCACCCAUGUGUUAUAAUUAAUAUAGGAUAUGUUUAUACUUUUUGGGCAGAAGGAUGAUAUUGCU |  |  | 19.8 | 16.8
32 | UUAGGAUCAGGAUAUGAUGUUUUAAACAUGAGGAUCACCCAUGUAGAUCCUGAAUCAACAUCAGAAGGGAUAAUUU | 56.6 | 184 |  | 
33 | UUAGUCAUGUGACGUGUUGACAUUCCAGAAGGGCCACAUGAGGAUCACCCAUGUCGAAGAAACAGGCAGGAUAUGGACCAAUGG |  |  | 43 | 11.2
34 | UUAUCUAUGUAAGGAUAUCGAUGAUAUACGCAUCCGACAUGAGGAUCACCCAUGUUAUAUUUUGUCGAGAAGGUACAUUGUCGG |  |  | 46.8 | 50.3
35 | UUAUGUCGCGUAGGAUAUCACUAGAGUUGUAAUUUAAUUGUAAUUUCGAUGUGAGAAGGACGUACACAUGAGGAUCACCCAUGU | 19.5 | 16.3 |  | 
36 | UUAUUAUAUGUAGGAUAUGCAUAUUAUUAUUAUGCAGAAGGACAUGAGGAUCACCCAUGUAUAUUAUUAUUAUAUAUUAUAUGU | 41.2 | 86.1 |  | 
37 | UUAUUAUAUGUAGGAUAUGCAUAUUAUUAUUAUGCAGAAGGACAUGAGGAUCACCCAUGUAUAUUAUUAUUAUAUAUUAUGUAU | 36.3 | 61 |  | 
38 | UUAUUAUAUGUAGGAUAUGCAUAUUAUUAUUAUGCAGAAGGACAUGAGGAUCACCCAUGUAUGUUAUUAUUAUAUAUUAUAUAU | 26.1 | 34.7 |  | 
39 | UUAUUUAGUGUGAGGAUAUGCUGGUCCUUGGAUCAGCAGAAGGCACAUGAGGAUCACCCAUGUAAUAUAUUAAU | 91 | 305 |  | 
40 | UUAUUUAGUGUGAGGAUAUGCUGGUCGAUAGAUCAGCAGAAGGCACAUGAGGAUCACCCAUGUAAUAUAUUAAA | 58.9 | 248 |  | 
41 | UUAUUUUGUCAAGGAUAUGUAUUAUUGAUUUGAAAACAUGAGGAUCACCCAUGUAUAUGGUGGGAACAGAAGGUGAAUAAGUAA | 248 | 235 |  | 
42 | UUCAGACAUGAGGAUCACCCAUGUGAGGAUAUGAUGCGAUCGUCGAAAGACGAUAGCAUCAGAAGGCACGUAUG | 82.9 | 135 |  | 
43 | UUCAGCUCGUGAGGAUAUACAUGUGCUGGAAACAGCACUAUUGAGUUCACAUGAGGAUCACCCAUGUAGAAGGCACGAGCUGAG | 15.2 | 27.9 |  | 
44 | UUCAGCUCGUGAGGAUAUACAUGUGCUGGAAACAGCACUAUUGUGUUCACAUGAGGAUCACCCAUGUAGAAGGCACGAGCUGAG | 18.6 | 82.1 |  | 
45 | UUCAUCAAUGAAGGAUAUCUAUAUCCAACAUGAGGAUCACCCAUGUUGAGGAUCACCCAUGUAAAGGAGAAGGUUAAUAUAACU |  |  | 35.9 | 31.4
46 | UUCAUCAAUGAAGGAUAUCUAUGUCCAACAUGAGGAUCACCCAUGUUGAGGAUCACCUAUGUGUAGGAGAAGGUUAAUAUAACU |  |  | 7.98 | 6.38
47 | UUCAUGUGAGGAUAUGCGGCACCAGGCAAGCCUAGUGCUGAGCAGAAGGCACAUGAGGAUCACCCAUGUGCUCC | 29.3 | 72.2 |  | 
48 | UUCAUGUUAGGAUAUUCCGCCACAGAGAAAGUCUGUGGAAUGAAGAAGGGACAUGAGGAUCACCCAUGUUCCAA | 15.1 | 15.9 |  | 
49 | UUCAUUAACAUGAGGAUCACCCAUGUUGGCCAGUCUCACACCAGAAGGCACGUUGAGCACAGCAGUGAGGAUAUGGGUGACAUA |  |  | 236 | 223
50 | UUCCUCAUAACAUGAGGAUCACCCAUGUAUUAAUAGAUAACUGAGGAUAUACUAAUAAUGUUUAUGUAGAAGGCAGAUACAGAU | 49.6 | 106 |  | 
51 | UUCGCUAAGGUGUAGCGAGACACGCAAGAAGGGUGAUGCACAUGAGGAUCACCCAUGUAAGCCUUACAGGAUAUUGCUUGCCGA |  |  | 899 | 211
52 | UUCUACAAGUAAGGAUAUCGGCUAUAGUUAACUCGAGAAGGUACAUGAGGAUCACCCAUGUAGUAGAUACAGACUACUGGCUUG | 10.9 | 13.3 |  | 
53 | UUCUUACAUGAGGAUCACCCAUGUCAGGAUAUCUCCGCACUGCGCUUGCGCAGUGCAUAGAGAAGGGACAGGCU | 55 | 50.2 |  | 
54 | UUGACGGCAGGAUAUACAUGAGGAUCACCCAUGUAAAUUUUUCGUUUAACUUGAAUGUGUAGAAGGGCCAAAUU | 19 | 20 |  | 

— the EternaBench riboswitch data
